Measured values as given in ChEMBL document CHEMBL4251599, “Synthesis and biological evaluation of coumarin derivatives containing imidazole skeleton as potential antibacterial agents” (Eur J Med Chem, 2018).
≈ marks a conversion by molar mass, not a printed value.

Assays:
Type in all cases: functional
Escherichia coli [1] = experiment: Antibacterial activity against Escherichia coli ATCC 35150 after 24 hrs by two fold serial dilution method; conditions: ATCC 35150, 24 h
In short: (§1)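 Broth two-fold serial dilution per CLSI, in nutrient broth. Inoculum from 24 h cultures at 28 ± 1 °C, adjusted in saline to 1×10^7-2×10^7 cfu/mL, then diluted to 1×10^5-2×10^5 cfu/mL. Test range 256 down to 0.50 µM and lower. Tubes held 24 h at 28 ± 1 °C. MIC read visually. Enrofloxacin and norfloxacin served as standards.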

Escherichia coli [2] = experiment: Bactericidal activity against Escherichia coli ATCC 35150 incubated for 24 hrs followed by re-plating on nutrient agar and measured after overnight incubation by two fold serial dilution method; conditions: ATCC 35150, 24 h
In short: (§2)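 After the MIC read, 100 µl from every tube without visible growth was spread on nutrient agar lacking compound. Plates were incubated overnight at 28 ± 1 °C. MBC was taken as the lowest concentration killing >99.9% of the initial population, seen as no growth on agar.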

Streptococcus agalactiae [3] = experiment: Bactericidal activity against Streptococcus agalactiae WB1445 incubated for 24 hrs followed by re-plating on nutrient agar and measured after overnight incubation by two fold serial dilution method; conditions: WB1445, 24 h; in short: as §2
Streptococcus agalactiae [4] = experiment: Antibacterial activity against Streptococcus agalactiae WB1445 after 24 hrs by two fold serial dilution method; conditions: WB1445, 24 h; in short: as §1
Flavobacterium columnare [5] = experiment: Antibacterial activity against Flavobacterium columnare FC-G1 after 24 hrs by two fold serial dilution method; conditions: FC-G1, 24 h; in short: as §1
Staphylococcus aureus [6] = experiment: Antibacterial activity against Staphylococcus aureus ATCC 29213 after 24 hrs by two fold serial dilution method; conditions: ATCC 29213, 24 h; in short: as §1
Staphylococcus aureus [7] = experiment: Bactericidal activity against Staphylococcus aureus ATCC 29213 incubated for 24 hrs followed by re-plating on nutrient agar and measured after overnight incubation by two fold serial dilution method; conditions: ATCC 29213, 24 h; in short: as §2
Flavobacterium columnare [8] = experiment: Bactericidal activity against Flavobacterium columnare FC-G1 incubated for 24 hrs followed by re-plating on nutrient agar and measured after overnight incubation by two fold serial dilution method; conditions: FC-G1, 24 h; in short: as §2

Row | Compound | MIC (Escherichia coli [1]) [µM] | MBC (Escherichia coli [2]) [µM] | MBC (Streptococcus agalactiae [3]) [µM] | MIC (Streptococcus agalactiae [4]) [µM] | MIC (Flavobacterium columnare [5]) [µM] | MIC (Staphylococcus aureus [6]) [µM] | MBC (Staphylococcus aureus [7]) [µM] | MBC (Flavobacterium columnare [8]) [µM]
1 | O=c1ccc2ccc(OCCn3cnc4ccccc43)cc2o1 | 128 (≈ 39.2 µg/mL) | 256 (≈ 78.4 µg/mL) | > 256 | > 256 | > 256 | 64 (≈ 19.6 µg/mL) | 256 (≈ 78.4 µg/mL) | > 256
2 | O=c1ccc2ccc(OCCCCCCCCBr)cc2o1 | > 256 | > 256 | > 256 | > 256 | > 256 | > 256 | > 256 | > 256
3 | Cc1cn(CCOc2ccc3ccc(=O)oc3c2)cn1 | 16 (≈ 4.32 µg/mL) | 64 (≈ 17.3 µg/mL) | > 256 | > 256 | > 256 | > 256 | > 256 | > 256
4 | O=c1ccc2ccc(OCCCCn3ccnc3)cc2o1 | 128 (≈ 36.4 µg/mL) | 256 (≈ 72.8 µg/mL) | > 256 | > 256 | > 256 | 64 (≈ 18.2 µg/mL) | 256 (≈ 72.8 µg/mL) | > 256
5 | O=c1ccc2ccc(OCCCCCCCCN3CCNCC3)cc2o1 |  |  | > 256 | > 256 | > 256 |  |  | > 256
6 | NCCCCCCCCOc1ccc2ccc(=O)oc2c1 |  |  | > 256 | > 256 | > 256 |  |  | > 256
7 | O=c1ccc2ccc(OCCCCCCCCn3cccn3)cc2o1 |  |  | > 256 | > 256 | > 256 |  |  | > 256
8 | Cc1cn(CCCCCCCCOc2ccc3c(C)cc(=O)oc3c2)cn1 | > 256 | > 256 | 32 (≈ 11.8 µg/mL) | 8 (≈ 2.95 µg/mL) | 8 (≈ 2.95 µg/mL) | 32 (≈ 11.8 µg/mL) | 256 (≈ 94.3 µg/mL) | 16 (≈ 5.9 µg/mL)
9 | O=c1ccc2ccc(OCCCCn3cnc4ccccc43)cc2o1 | 8 (≈ 2.68 µg/mL) | 64 (≈ 21.4 µg/mL) | > 256 | > 256 | > 256 | 32 (≈ 10.7 µg/mL) | 256 (≈ 85.6 µg/mL) | > 256
10 | O=c1ccc2ccc(OCCCCCCCCN3CCCCC3)cc2o1 |  |  | > 256 | > 256 | > 256 |  |  | > 256
11 | Cc1cc(=O)oc2cc(OCCCCCCCCn3cnc4ccccc43)ccc12 | > 256 | > 256 | 64 (≈ 25.9 µg/mL) | 32 (≈ 12.9 µg/mL) | 16 (≈ 6.47 µg/mL) | 32 (≈ 12.9 µg/mL) | 256 (≈ 104 µg/mL) | 64 (≈ 25.9 µg/mL)
12 | O=c1ccc2ccc(OCCCCCCn3ccnc3)cc2o1 | 32 (≈ 10 µg/mL) | 64 (≈ 20 µg/mL) | > 256 | > 256 | 64 (≈ 20 µg/mL) | 64 (≈ 20 µg/mL) | 64 (≈ 20 µg/mL) | 128 (≈ 40 µg/mL)
13 | Cc1cc(=O)oc2cc(OCCCCCCCCn3ccnc3)ccc12 | > 256 | > 256 | 16 (≈ 5.67 µg/mL) | 8 (≈ 2.84 µg/mL) | 4 (≈ 1.42 µg/mL) | 64 (≈ 22.7 µg/mL) | 256 (≈ 90.7 µg/mL) | 16 (≈ 5.67 µg/mL)
14 | O=c1ccc2ccc(OCCCCn3ccnc3-c3ccccc3)cc2o1 | 32 (≈ 11.5 µg/mL) | 128 (≈ 46.1 µg/mL) | > 256 | > 256 | > 256 | > 256 | > 256 | > 256
15 | O=c1ccc2ccc(OCCCCCCCCn3ccnc3-c3ccccc3)cc2o1 | > 256 | > 256 | > 256 | > 256 | > 256 | > 256 | > 256 | > 256
16 | O=c1ccc2ccc(OCCCCCCCCn3cnc4ccccc43)cc2o1 | > 256 | > 256 | 512 (≈ 200 µg/mL) | 256 (≈ 100 µg/mL) | 8 (≈ 3.12 µg/mL) | 32 (≈ 12.5 µg/mL) | 128 (≈ 50 µg/mL) | 32 (≈ 12.5 µg/mL)
17 | Cc1cc(=O)oc2cc(OCCCCCCCCBr)ccc12 | > 256 | > 256 | > 256 | > 256 | > 256 | > 256 | > 256 | > 256
